Experimental data reported in ChEMBL document CHEMBL1125582, “4-hydroxythiazole inhibitors of 5-lipoxygenase” (J Med Chem, 1991).
Each block holds one molecule with its values, some of them ahead of it. Active and inactive are the calls of the source. The calls are words filed in the database; no cut-off is given here.

What was measured:
[1] = target: T1, Arachidonate 12-lipoxygenase (Rattus norvegicus) (UniProt Q02759); test: The compound was tested for the in vitro inhibition of platelet 12-lipoxygenase at a concentration of 100 uM
T1 sequence (whole entry): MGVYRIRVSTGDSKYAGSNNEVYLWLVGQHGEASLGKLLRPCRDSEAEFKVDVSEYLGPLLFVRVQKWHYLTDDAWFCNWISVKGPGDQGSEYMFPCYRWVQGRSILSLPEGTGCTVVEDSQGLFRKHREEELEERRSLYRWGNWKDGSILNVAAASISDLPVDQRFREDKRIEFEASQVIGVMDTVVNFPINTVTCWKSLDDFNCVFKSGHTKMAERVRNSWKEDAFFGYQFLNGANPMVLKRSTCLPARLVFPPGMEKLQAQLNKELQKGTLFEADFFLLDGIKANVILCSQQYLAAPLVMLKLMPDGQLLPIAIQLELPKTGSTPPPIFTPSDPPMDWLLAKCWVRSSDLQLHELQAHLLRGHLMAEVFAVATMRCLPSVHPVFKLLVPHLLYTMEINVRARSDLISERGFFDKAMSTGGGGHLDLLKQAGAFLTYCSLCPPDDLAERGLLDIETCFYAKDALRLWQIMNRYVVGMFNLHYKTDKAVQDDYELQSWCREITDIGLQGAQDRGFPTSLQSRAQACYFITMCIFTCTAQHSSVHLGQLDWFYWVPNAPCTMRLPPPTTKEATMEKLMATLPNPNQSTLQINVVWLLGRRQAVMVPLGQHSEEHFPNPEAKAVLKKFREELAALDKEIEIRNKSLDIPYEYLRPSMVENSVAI

[2] = system: 15-lipoxygenase (Glycine max); test: The compound was tested for the in vitro inhibition of 15-lipoxygenase of soybean at a concentration of 10 uM; conditions: at 10 µM
[3] = system: cyclooxygenase (Ovis aries); test: The compound was tested for the in vitro inhibition of Prostaglandin G/H synthase of sheep seminal vesicle at a concentration of 30 uM
[4] = target: T2, Polyunsaturated fatty acid 5-lipoxygenase (Rattus norvegicus) (UniProt P12527); test: The compound was tested for the in vitro inhibition of 5-lipoxygenase from the 20000 g supernatant of RBI-1 cells; NS indicates nonsignificant inhibition at 32 uM concentration; assay type: cell-based
T2 sequence (whole entry): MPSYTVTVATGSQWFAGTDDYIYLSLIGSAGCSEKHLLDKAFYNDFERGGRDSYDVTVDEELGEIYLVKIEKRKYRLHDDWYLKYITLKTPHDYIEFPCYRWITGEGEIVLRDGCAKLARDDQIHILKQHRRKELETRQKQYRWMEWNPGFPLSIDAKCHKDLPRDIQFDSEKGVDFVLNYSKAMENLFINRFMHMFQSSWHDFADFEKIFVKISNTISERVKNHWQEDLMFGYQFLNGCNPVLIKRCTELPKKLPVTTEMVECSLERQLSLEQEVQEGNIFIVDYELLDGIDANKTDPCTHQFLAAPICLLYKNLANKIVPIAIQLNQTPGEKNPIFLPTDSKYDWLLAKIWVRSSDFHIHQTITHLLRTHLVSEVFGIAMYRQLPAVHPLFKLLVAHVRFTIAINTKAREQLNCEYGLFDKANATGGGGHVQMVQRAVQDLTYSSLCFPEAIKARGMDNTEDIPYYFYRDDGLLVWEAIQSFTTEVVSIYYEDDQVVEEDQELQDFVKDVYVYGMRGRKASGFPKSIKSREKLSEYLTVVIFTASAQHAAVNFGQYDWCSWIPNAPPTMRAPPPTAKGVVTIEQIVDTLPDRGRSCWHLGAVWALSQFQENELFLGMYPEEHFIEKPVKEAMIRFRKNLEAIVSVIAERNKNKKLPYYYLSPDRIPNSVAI
How it was run: (§1)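 20000g supernatant of homogenized RBL-1 cells (7.5 × 10⁶ cell equiv/mL) preincubated 20 min at 37 °C with inhibitor or 2% Me₂SO vehicle in pH 6.8 BES/PIPES buffer with EDTA, NaCl, 0.7 mM CaCl₂. Reaction started with 66 μM [¹⁴C]arachidonic acid. [¹⁴C]-5-HETE counted by scintillation, corrected for [³H]-5-HETE recovery.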

[5] = target: T3, Polyunsaturated fatty acid 5-lipoxygenase (Rattus norvegicus, UniProt P12527); test: The compound was tested for the in vitro inhibition of 5-lipoxygenase from the 20000 g supernatant of RBI-1 cells; assay type: cell-based; how it was run: as §1
T3 sequence (P12527 whole entry): T2 sequence (whole entry)

[6] = system: 15-lipoxygenase (Glycine max); test: The compound was tested for the in vitro inhibition of 15-lipoxygenase of soybean at a concentration of 100 uM; conditions: at 100 µM
[7] = system: cyclooxygenase (Ovis aries); test: The compound was tested for the in vitro inhibition of Prostaglandin G/H synthase of sheep seminal vesicle at a concentration of 100 uM
[8] = target: T2, Polyunsaturated fatty acid 5-lipoxygenase (Rattus norvegicus); test: The compound was tested for the in vitro inhibition of 5-lipoxygenase (5-lo) from the 20000 g supernatant of RBI-1 cells measured at a concentration of 30 uM; assay type: cell-based; how it was run: as §1
[9] = target: T1, Arachidonate 12-lipoxygenase (Rattus norvegicus); test: The compound was tested for the in vitro inhibition of platelet 12-lipoxygenase at a concentration of 30 uM
[10] = target: T2, Polyunsaturated fatty acid 5-lipoxygenase (Rattus norvegicus); test: The compound was tested for the in vitro inhibition of 5-lipoxygenase (5-lo) from the 20000 g supernatant of RBI-1 cells at a concentration of 30 uM; assay type: cell-based; how it was run: as §1
[11] = target: T4, Polyunsaturated fatty acid 5-lipoxygenase (Homo sapiens, UniProt P09917); test: The compound was tested for the inhibition of 5-lipoxygenase (5-lo) in human whole blood (HWBL); assay type: tissue-based
T4 sequence (P09917 whole entry): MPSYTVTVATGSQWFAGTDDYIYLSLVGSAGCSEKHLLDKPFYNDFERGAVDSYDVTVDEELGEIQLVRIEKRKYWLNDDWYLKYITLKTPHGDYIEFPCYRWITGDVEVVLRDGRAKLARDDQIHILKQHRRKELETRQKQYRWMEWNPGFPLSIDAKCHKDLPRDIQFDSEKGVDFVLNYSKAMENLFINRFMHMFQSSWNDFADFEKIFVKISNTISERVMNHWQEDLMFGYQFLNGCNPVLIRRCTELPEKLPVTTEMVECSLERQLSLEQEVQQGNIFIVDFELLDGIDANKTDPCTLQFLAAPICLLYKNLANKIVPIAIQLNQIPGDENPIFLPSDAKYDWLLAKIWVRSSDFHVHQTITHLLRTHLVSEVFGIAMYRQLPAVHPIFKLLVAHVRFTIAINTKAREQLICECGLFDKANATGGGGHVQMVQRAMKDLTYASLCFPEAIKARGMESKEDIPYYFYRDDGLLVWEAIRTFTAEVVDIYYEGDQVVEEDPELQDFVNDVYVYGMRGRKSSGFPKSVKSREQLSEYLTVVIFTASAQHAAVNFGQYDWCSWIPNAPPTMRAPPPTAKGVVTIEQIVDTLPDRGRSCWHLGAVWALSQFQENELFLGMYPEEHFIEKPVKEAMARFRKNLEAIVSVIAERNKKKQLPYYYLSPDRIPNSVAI
How it was run: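 Heparinized (20 units/mL) human blood preincubated 15 min at 37 °C with compound or vehicle. Challenged with A23187 in DMSO (final 50 μM) for 30 min, then chilled and centrifuged. Plasma extracted with 4 volumes methanol for at least 2 h at 3 °C. LTB₄ measured by RIA or EIA.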

[12] = target: T3, Polyunsaturated fatty acid 5-lipoxygenase; test: In vitro inhibition of 5-lipoxygenase (5-lo) from the 20000 g supernatant of RBI-1 cells; assay type: cell-based
[13] = target: T3, Polyunsaturated fatty acid 5-lipoxygenase; test: The compound was tested for the inhibition of 5-lipoxygenase (5-lo) in homogenized rat basophilic leukemia (RBL-1) cells; assay type: cell-based; how it was run: as §1
[14] = target: T2, Polyunsaturated fatty acid 5-lipoxygenase (Rattus norvegicus); test: The compound was tested for the in vitro inhibition of 5-lipoxygenase (5-lo) from the 20000 g supernatant of RBI-1 cells at a concentration of 32 uM; assay type: cell-based
How it was run: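 RBL-1 cell homogenate, 20000g supernatant (7.5 × 10⁶ cell equiv/mL), preincubated 20 min at 37 °C with inhibitor or 2% Me₂SO vehicle in pH 6.8 BES/PIPES/EDTA/NaCl/CaCl₂ buffer; reaction started with 66 μM [¹⁴C]arachidonic acid. [¹⁴C]-5-HETE counted by scintillation, corrected by [³H]-5-HETE recovery; percent reduction vs control, single 32 μM concentration.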

[15] = target: T3, Polyunsaturated fatty acid 5-lipoxygenase; test: Inhibition of 5-lipoxygenase (5-lo) in intact rat polymorphonuclear leukocyte RPMNL
How it was run: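 Pleural PMNL from carrageenan-injected male Sprague-Dawley rats (200-250 g). Erythrocytes lysed with water, cells washed and held in HEPES/Earle's salts pH 7.0 with 1 mg/mL BSA. 5×10^6 cells preincubated 15 min at 37 °C with compound or DMSO (final 2%). Stimulated with A23187 (final 8.3 μM) for 10 min, stopped on ice. Methanol extracts assayed for LTB₄ by HPLC.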

IC50 [5]: 4.4 µM
Structure (SMILES): CN(O)C(=O)Cc1sc(-c2ccccc2)nc1O

inhibition [1]: 3% | inhibition [6]: 34% | inhibition [7]: 11%
Structure (SMILES): Oc1nc(-c2ccccc2)sc1CCc1ccccc1

inhibition [10]: 17%
Structure (SMILES): CCOC(=O)c1sc(-c2ccccc2)nc1O

IC50 [11]: 2200 nM | IC50 [12]: 3300 nM | IC50 [13]: 1400 nM
Structure (SMILES): CCCOC(=O)Oc1nc(-c2ccccc2)sc1CCC

inhibition [1]: 51% | inhibition [2]: 44% | inhibition [3]: 32%
Structure (SMILES): Cc1sc(-c2ccccc2)nc1O

inhibition [10]: 24%
Structure (SMILES): O=C(O)Cc1sc(-c2ccccc2)nc1O

More lines, now with the values behind:

Structure (SMILES): COC(=O)c1ccc(-c2nc(O)c(C)s2)cc1
inhibition [1]: 0% | inhibition [2]: 52% | inhibition [3]: 6%

Structure (SMILES): Cc1sc(NN)nc1O
inhibition [4]: inactive

Structure (SMILES): O=C1CSC(c2ccccc2)=N1
inhibition [8]: 26%

Structure (SMILES): Oc1nc(-c2ccccc2)sc1-c1ccccc1
inhibition [9]: 12% | inhibition [6]: 50% | inhibition [3]: 47%

Structure (SMILES): Cc1sc(-c2ccc(-c3ccccc3)cc2)nc1O
inhibition [10]: 40%

Structure (SMILES): O=C1CSC(c2cccnc2)=N1
inhibition [8]: 8%

Structure (SMILES): Oc1nc(-c2ccc(F)cc2)sc1-c1ccccc1
inhibition [1]: 0% | IC50 [11]: 470 nM | IC50 [12]: 500 nM | inhibition [6]: 16% | inhibition [7]: 20%

Structure (SMILES): Cc1sc(N)nc1O
inhibition [4]: inactive

Structure (SMILES): COP(=O)(OC)Oc1nc(-c2ccccc2)sc1-c1ccccc1
inhibition [14]: 14%

Structure (SMILES): Cc1nc(O)c(C)s1
inhibition [4]: inactive

Structure (SMILES): COc1ccc(-c2nc(O)c(-c3ccccc3)s2)cc1
inhibition [1]: 6% | IC50 [11]: 2400 nM | IC50 [12]: 370 nM | IC50 [15]: 450 nM | inhibition [6]: 22% | inhibition [7]: 25%
